Measured values gathered from unrelated publications.
Lines come from different studies, so protocols differ.
CDK17: Cyclin-dependent kinase 17 (CDK17, Homo sapiens, UniProt Q00537)
CDK17 with cyclin Y: Cyclin-dependent kinase 17, with cyclin Y (CDK17, Homo sapiens, UniProt Q00537)

| SMILES | target | read-out | mode | method | tested at | measurement | value |
| --- | --- | --- | --- | --- | --- | --- | --- |
| CC#CC(=O)N1CCC[C@H]1c1nc(-c2ccc(C(=O)Nc3ccccn3)cc2)c2c(N)nccn12 | CDK17 | enzyme activity | inhibitor |  | 1 µM | inhibition | 0% |
| CC(C)S(=O)(=O)c1ccc2nccc(Nc3ccc4sc(C5CCCC5)nc4c3)c2c1 | CDK17 with cyclin Y | enzyme activity | inhibitor |  | 1 µM | activity vs control | 111% |
| CCCCC(=O)Nc1ccc(-c2ccc3ncn(CCC)c(=O)c3c2)cn1 | CDK17 | binding |  | competition with immobilised ligand | 0.5 µM | remaining binding | 100% |
| Cc1cc(O)c(-c2ccc([C@@H](C)CN(C)C)cc2)c2c1[nH]c(=O)c1sccc12 | CDK17 | enzyme activity | inhibitor |  | 0.1 µM | inhibition | 2.42% |
| Cc1ccc(NC(=O)c2ccnc(C(F)(F)F)c2)cc1-c1cc(OCCO)nc(N2CCOCC2)c1 | CDK17 | binding |  | competition with immobilised ligand | 1 µM | remaining binding | 98% |
| COc1ccc2oc(-c3ccc4nc(N)oc4c3)c/c(=N\c3ccccc3NC(=O)CCN)c2c1 | CDK17 with cyclin Y | binding |  |  | 1 µM | remaining binding | 100% |
| CO[C@@H]1[C@H](N(C)C(=O)c2ccccc2)C[C@H]2O[C@]1(C)n1c3ccccc3c3c4c(c5c6ccccc6n2c5c31)C(=O)NC4 | CDK17 | enzyme activity | inhibitor |  | 1 µM | inhibition | 0% |
| C[C@H]1CC[C@H](n2c3cnccc3c3cnc(Nc4ccc5c(n4)CCN(C(=O)CO)C5)nc32)CC1 | CDK17 | binding |  | competition with immobilised ligand | 1 µM | remaining binding | 24% |
